Calls of active or inactive are those of the source. The calls are words filed in the database; no cut-off is given here.
Assays:
Breast cancer cell line [1] = experiment: Synergistic apoptosis activity in patient-derived breast cancer cells orthotopically xenografted in NSG mouse model of PDX assessed as increase in cleaved caspase-3 at 50 mg/kg, ip 5 out of 7 for 2 weeks by Immunostaining analysis; type: functional, organism-based; details: Homo sapiens
Outline: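 Paraffin sections of treated PDX tumours deparaffinised and subjected to antigen retrieval in citrate buffer pH 6. Peroxidase staining with ready-to-use Ki67 or cleaved caspase-3 antibody, DAB substrate, haematoxylin counterstain. Proportion of positive cells quantified; n = 3; t-test.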

Breast cancer cell line [2] = experiment: Antitumor activity against human CRCM494 negative breast cancer cells orthotopically xenografted in NSG mouse model of PDX assessed as reduction ALDHbr cells at 50 mg/kg, ip 5 out of 7 for 2 weeks by LSR2 cytometer analysis; type: functional, organism-based
Outline: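 Chemo-naïve triple-negative PDX cells injected at 100,000 per fat pad, two fat pads per NSG mouse. At ~80 mm³ tumours, mice received i.p. 3 mg/kg daily for 14 days or 50 mg/kg 5 of 7 days for 2 weeks; placebo was DMSO/HPCD 10% (1:9). Five mice (10 tumours) per group. Tumour growth monitored; after 2 weeks tumours dissociated, mouse cells excluded via anti-H2Kd, ALDHbr measured by ALDEFLUOR flow cytometry and normalised to vehicle.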

SUM-159-PT [3] = experiment: Synergistic apoptosis in human SUM159 cell expressing ALDH at 500 nM incubated for 72 hrs in presence of salinomycin by ALDEFLUOR/YO-PRO-3/ Hoechst 33342 staining based high content imaging microscopic analysis; type: functional
Outline: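 SUM159 cells seeded at 3,000 cells/well in collagen-coated 96-well plates. Drug added at 6, 24 and 48 h post-seeding. Cisplatin served as positive control and 0.1% v/v DMSO as vehicle control. At 72 h post-seeding, cells were stained with ALDEFLUOR, YO-PRO-3 (1/4,000) and Hoechst 33342 (10 μg/ml) in ALDEFLUOR buffer for 30 min at 37°C, then imaged on ice by high-content microscopy, 9 fields/well. DEAB set the ALDHbr gate. YO-PRO-3⁺ fraction per subpopulation was gated against untreated cells.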

Breast cancer cell line [4] = experiment: Antitumor activity against human reimplanted CRCM494 negative breast cancer cells orthotopically xenografted in NSG mouse model of PDX assessed as reduction tumor volume at 50 mg/kg, ip 5 out of 7 for 2 weeks by limiting dilation analysis; type: functional, organism-based
Outline: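 After 2 weeks of i.p. treatment (3 mg/kg daily or 50 mg/kg 5 of 7 days), dissociated PDX tumour cells reimplanted into secondary NSG mice at 50, 500 or 5,000 cells. A mouse counted as tumour-bearing once a tumour reached 10 mm. bCSC frequency per 10,000 cells estimated by ELDA; pairwise chi-square test.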

SUM-159-PT [5] = experiment: Synergistic anticancer activity against human SUM159 cells assessed as decrease in docetaxel induced ALDHbr cells at 62 nM in presence of salinomycin by LSR2 cytometer analysis; type: functional, cell-based
Outline: (§1)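 SUM159 or SUM149 cells treated 72 h in adherent conditions; docetaxel combined with other drugs at 2 nM; combination doses chosen from synergy distributions (Sal/JQ1 62 nM/62 nM). ALDEFLUOR staining with DEAB control, flow cytometry on LSR2. n = 8; Student's t-test; mean ± SD.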

SUM-159-PT [6] = experiment: Synergistic anticancer activity against human SUM159 cells at 500 nM incubated for 72 hrs in presence of salinomycin by ALDEFLUOR staining based flow cytometric analysis; type: functional, cell-based
SUM-159-PT [7] = experiment: Anticancer activity against human SUM159 cells assessed as decrease in secondary tumor sphere formation incubated for 72 hrs by Extreme limiting dilution analysis; type: functional, cell-based
Outline: (§2)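 Cells drug-treated in adherent culture for 72 h, then plated as single cells in ultra-low attachment 96-well plates in serum-free mammary epithelium basal medium. Plating at 25/10/5/3/2/1 cells per well, 18–36 wells per condition. Wells with ≥1 sphere after 10 days scored positive. Secondary spheres were made by dissociating primary spheres. Frequency by ELDA; n = 4; pairwise chi-square test.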

Breast cancer cell line [8] = experiment: Synergistic antitumor activity against human CRCM404 negative breast cancer cells orthotopically xenografted in NSG mouse model of PDX assessed as reduction in tumor volume at 50 mg/kg, ip 5 out of 7 for 2 weeks cotreated with salinomycin; type: functional, organism-based
Outline: (§3)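 Orthotopic PDX in NSG mice, 100,000 cells per fat pad, two pads per mouse; treatment from ~80 mm³ tumours with salinomycin i.p. 3 mg/kg daily 14 days, JQ1 i.p. 50 mg/kg 5 of 7 days for 2 weeks, or combination, against placebo DMSO/HPCD 10% (1:9). Tumour growth monitored; n = 10 tumours per group.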

SUM-159-PT [9] = experiment: Anticancer activity against human SUM159 cells assessed as decrease in primary tumor sphere formation incubated for 72 hrs by Extreme limiting dilution analysis; type: functional, cell-based; outline: as §2
SUM149PT = experiment: Synergistic anticancer activity against human SUM149 cells assessed as decrease in docetaxel induced ALDHbr cells at 62 nM in presence of salinomycin by LSR2 cytometer analysis; type: functional, cell-based; outline: as §1
Breast cancer cell line [10] = experiment: Synergistic antitumor activity against human CRCM404 negative breast cancer cells xenografted in NSG mouse model of PDX assessed as reduction metastasis formation in liver at 50 mg/kg, ip 5 out of 7 for 2 weeks cotreated with salinomycin; type: functional, organism-based
Outline: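 Luciferase-expressing PDX cells sorted H2Kd⁻ and viable, 100,000 in 100 μl PBS injected in NSG tail vein. From the next day, salinomycin 3 mg/kg i.p. daily and/or JQ1 50 mg/kg i.p. 5 of 7 days for 2 weeks. Lungs and liver imaged by bioluminescence after i.p. luciferin 30 mg/kg; normalised photon flux; 10 mice/group; Wilcoxon test.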

SUM-159-PT [11] = experiment: Anticancer activity against human SUM159 cells expressing BFP assessed as reduction in ALDHbr cell at 50 nM by LSR2 cytometer analysis; type: functional
Breast cancer cell line [12] = experiment: Synergistic antitumor activity against human reimplanted CRCM404 negative breast cancer cells orthotopically xenografted in NSG mouse model of PDX assessed as reduction tumor volume at 50 mg/kg, ip 5 out of 7 for 2 weeks cotreated with salinomycin by limiting dilation analysis; type: functional, organism-based
Breast cancer cell line [13] = experiment: Synergistic antitumor activity against human CRCM494 negative breast cancer cells orthotopically xenografted in NSG mouse model of PDX assessed as reduction in tumor volume at 50 mg/kg, ip 5 out of 7 for 2 weeks cotreated with salinomycin; type: functional, organism-based; outline: as §3
Breast cancer cell line [14] = experiment: Synergistic antitumor activity against human CRCM434 negative breast cancer cells orthotopically xenografted in NSG mouse model of PDX assessed as reduction in tumor volume at 50 mg/kg, ip 5 out of 7 for 2 weeks cotreated with salinomycin; type: functional, organism-based; outline: as §3
SUM-159-PT [15] = experiment: Synergistic anticancer activity against human SUM159 cells expressing BFP assessed as reduction in ALDHbr cell 50 nM in presence of salinomycin by LSR2 cytometer analysis; type: functional
SUM-159-PT [16] = experiment: Synergistic anticancer activity against human SUM159 cells assessed as decrease in primary tumor sphere formation at 62 nM incubated for 72 hrs in presence of salinomycin by Extreme limiting dilution analysis; type: functional
Outline: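 72 h adherent pretreatment (Sal/JQ1 62 nM/62 nM; docetaxel added at 2 nM where used), then single cells plated in ultra-low attachment 96-well plates in serum-free mammary epithelium basal medium at 25/10/5/3/2/1 cells/well (18–36 wells/condition). Wells with ≥1 sphere after 10 days scored positive; sphere-forming frequency by ELDA. Secondary spheres from dissociated primary spheres. n = 4; pairwise chi-square.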

## Cc1sc2c(c1C)C(c1ccc(Cl)cc1)=N[C@@H](CC(=O)OC(C)(C)C)c1nnc(C)n1-2
Breast cancer cell line [1]
  Activity: inactive
Breast cancer cell line [2]
  Activity: Active
SUM-159-PT [3]
  Activity: Active
Breast cancer cell line [4]
  Activity: Active
SUM-159-PT [5]
  Activity: Active
SUM-159-PT [6]
  Activity: inactive
SUM-159-PT [7]
  Activity: Active
Breast cancer cell line [8]
  Activity: Active
SUM-159-PT [9]
  Activity: Active
SUM149PT
  Activity: Active
Breast cancer cell line [10]
  Activity: Active
SUM-159-PT [11]
  fold change (FC): 2
Breast cancer cell line [12]
  Activity: Active
Breast cancer cell line [13]
  Activity: Active
Breast cancer cell line [14]
  Activity: Active
SUM-159-PT [15]
  fold change (FC): 4
SUM-159-PT [16]
  fold change (FC): 2.4
